Compound activity (PubChem)
Only some compounds are listed: those with a hit (about 3.7% of all), similar ones and a draw of the others.
KCNK3 block = human KCNK3 channel inhibition, primary screen; O14649; CHO-KCNK3 thallium flux, FluxOR fluorescence; stronger effect = lower value; B-score at 10 µM; hit rate 0.84% among 340,000; AID 602410;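 active means B-score under library mean minus 4 SD, starting fluorescence ratio at most library mean plus 5 SD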;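 further: more negative B-score means stronger inhibition of thallium flux through KCNK3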
Target sequence (O14649 whole entry, looked up): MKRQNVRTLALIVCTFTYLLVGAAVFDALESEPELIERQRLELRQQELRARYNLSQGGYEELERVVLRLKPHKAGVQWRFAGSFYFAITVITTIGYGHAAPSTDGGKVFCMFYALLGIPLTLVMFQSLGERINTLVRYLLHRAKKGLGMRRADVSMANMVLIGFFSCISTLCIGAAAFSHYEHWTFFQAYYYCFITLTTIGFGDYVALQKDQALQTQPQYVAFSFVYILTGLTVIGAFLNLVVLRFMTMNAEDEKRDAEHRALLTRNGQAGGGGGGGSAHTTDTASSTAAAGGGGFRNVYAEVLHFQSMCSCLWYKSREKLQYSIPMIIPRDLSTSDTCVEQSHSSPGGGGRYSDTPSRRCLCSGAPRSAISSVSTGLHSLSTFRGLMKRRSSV
KCNQ1 inh = human KCNQ1 channel inhibition; P51787; CHO-K1 KCNQ1, FluxOR thallium flux fluorescence; stronger effect = higher value; B-score at 10 µM; hit rate 1.3% among 310,000; AID 2642;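 active means compounds whose thallium flux B-score, printed positive for inhibition, exceeds three library SD while starting fluorescence stays within three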;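 further: channel opened by potassium depolarization with thallium stimulus after 20 min compound exposure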
KCNK9 inh = blocks the human KCNK9 two-pore domain potassium channel; AID 488922; B-score at 10 µM; hit rate 1.2% among 310,000; HEK293 KCNK9, FluxOR thallium flux fluorescence; stronger effect = lower value;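 active means ratio B-score over 3 SD below the library mean, with starting fluorescence within 5 SD of its mean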;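 further: negative B-score means less thallium flux so channel inhibition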
hERG protect = hERG (human) protection from proarrhythmic block | hit rate 0.51% among 310,000 | CHO-hERG, FluxOR thallium flux, dofetilide IC70 present | AID 1511 | activation (rescue from dofetilide block), less the hit threshold, % at 10 µM;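 active means activation above the mean of controls blocked by dofetilide plus 5 SD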;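 further: thallium influx through hERG after potassium depolarization seen as dye fluorescence rise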
KCNQ1 act = human KCNQ1 channel potentiation or activation; AID 2648; hit rate 0.35% among 310,000; P51787; B-score at 10 µM; CHO-K1 KCNQ1, thallium flux FluxOR fluorescence; stronger effect = higher value;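 active means fluorescence ratio B-score, a plate-corrected score, at least three library SD, with initial intensity B-score within 5 SD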
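Doses: Single concentration per compound, DMSO matched to controls | Test system: KCNQ1-transfected CHO-K1 cells | Timing: 90 min dye loading and 20 min compound exposure, both at room temperature | Measured by: Kinetic FluxOR thallium fluorescence, 10-s 1-Hz baseline, 110-s post-stimulus read | Medium: Assay buffer with matched DMSO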
Kir21 block = inhibitors of mouse Kir2.1 inward-rectifier potassium channel; B-score at 10 µM; P35561; AID 1672; HEK293-Kir2.1, FluxOR thallium flux fluorescence; stronger effect = lower value; hit rate 0.85% among 310,000;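 active means fluorescence ratio B-score at or below minus 3 SD of library scores, with starting-brightness B-score within 2 SD, cut at about -4.2 in these data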;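 further: channel flux triggered by added potassium and thallium sulfate stimulus; B-score of peak minus minimum fluorescence over baseline after thallium stimulus; more negative B-score means stronger Kir2.1 block with less thallium influx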
KCNK9 inh conf = human KCNK9 inhibitor confirmation | inhibition, % at 10 µM | HEK293 KCNK9 cells, FluxOR thallium flux fluorescence | AID 492992 | shares compounds with KCNK9 inh | hit rate 43% among 4,900;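 active means thallium signal inhibited by more than 5 SD of the compound-free buffer control wells, on both duplicate plates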
Kir21 sel = mouse Kir2.1 off-target activity of KCNK9 modulators; shares compounds with KCNK9 inh; Kir2.1 cells, FluxOR thallium flux fluorescence; inhibition, % at 10 µM; hit rate 4% among 4,900;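 active means thallium signal drop more than 5 SD beyond the mean of the no-compound control wells, seen in both duplicate plates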;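 further: signal is fluorescence rise after thallium addition divided by baseline fluorescence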
HEK293 Tl ctr = non-induced cell nonspecific activity of KCNK9 modulators. non-induced KCNK9-HEK293, FluxOR thallium flux. inhibition, % at 10 µM. shares compounds with KCNK9 inh. hit rate 40% among 4,900;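 active means thallium signal drop beyond 5 SD of the untreated control mean, on both duplicate plates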
Hits are given with their value.

For CCOC(=O)C1(CCOc2ccccc2)CCN(Cc2cccn2-c2ncccn2)CC1 the results were KCNK3 block inactive, KCNQ1 inh inactive, KCNK9 inh inactive, hERG protect inactive, KCNQ1 act inactive, Kir21 block inactive, KCNK9 inh conf inactive, Kir21 sel inactive and HEK293 Tl ctr inactive.
Screening COc1ccccc1N1CCN(CCCCOc2cccc3ccccc23)CC1 returned KCNK3 block inactive, KCNQ1 inh inactive, KCNK9 inh inactive, hERG protect inactive, KCNQ1 act inactive, Kir21 block inactive, KCNK9 inh conf inactive, Kir21 sel inactive and HEK293 Tl ctr inactive.
CC(C)Nc1nc(NC(C)C)nc(SCCOC(=O)Nc2ccc(Cl)cc2Cl)n1 was read as KCNK3 block inactive, KCNQ1 inh inactive, KCNK9 inh inactive, hERG protect inactive, KCNQ1 act inactive, Kir21 block inactive, KCNK9 inh conf inactive, Kir21 sel inactive and HEK293 Tl ctr inactive.
For Cc1ccc(C(=O)Nc2ccccc2C(=O)NCc2ccco2)cc1S(=O)(=O)N1CCCCC1 the results were KCNK3 block inactive, KCNQ1 inh inactive, KCNK9 inh inactive, hERG protect inactive, KCNQ1 act inactive, Kir21 block inactive, KCNK9 inh conf inactive, Kir21 sel inactive and HEK293 Tl ctr inactive.
Screening CCOc1ccc(OCCCC(=O)N2CCN(S(=O)(=O)c3ccccc3C#N)CC2)cc1 returned KCNK3 block inactive.
O=C(CSc1nc(-c2ccccc2Cl)ns1)c1ccc(Cl)cc1 was read as KCNK3 block inactive, KCNQ1 inh inactive, KCNK9 inh -12, hERG protect inactive, KCNQ1 act inactive, Kir21 block inactive, KCNK9 inh conf 46%, Kir21 sel inactive and HEK293 Tl ctr 43%.
`NS(=O)(=O)OCC(Cc1ccccc1)N1C(=O)c2ccccc2C1=O` (stereo not given) gave KCNK3 block inactive, KCNQ1 inh inactive, KCNK9 inh inactive, hERG protect inactive, KCNQ1 act inactive and Kir21 block inactive.
Screening CCCCCc1cc(O)c2c(C)cc(=O)oc2c1 returned KCNK3 block inactive, KCNQ1 inh inactive, KCNK9 inh inactive, hERG protect inactive, KCNQ1 act inactive and Kir21 block inactive.
CCn1c(=O)c2cc(C(=O)N(C)CC(OC)OC)sc2c2ccccc21 was read as KCNK3 block inactive, KCNQ1 inh inactive, KCNK9 inh inactive, hERG protect inactive, KCNQ1 act inactive and Kir21 block inactive.
Screening COc1ccc(N2CC(C)Cn3c2nc2c3c(=O)n(Cc3ccc(C)cc3)c(=O)n2C)c(OC)c1 (stereo not given) returned KCNK3 block inactive, KCNQ1 inh inactive, KCNK9 inh inactive, hERG protect inactive, KCNQ1 act inactive, Kir21 block inactive, KCNK9 inh conf inactive, Kir21 sel inactive and HEK293 Tl ctr inactive.
Screening OC(COC(c1ccc(Cl)cc1)c1ccc(Cl)cc1)CN1CCc2ccccc2C1 (stereo not given) returned KCNK3 block inactive, KCNQ1 inh inactive, KCNK9 inh -16, hERG protect inactive, KCNQ1 act inactive, Kir21 block inactive, KCNK9 inh conf 58%, Kir21 sel inactive and HEK293 Tl ctr 38%.
For O=C/C=C/c1c(-c2ccccc2)cc2oc3ccccc3cc1-2 the results were KCNK3 block inactive, KCNQ1 inh inactive, KCNK9 inh inactive, hERG protect inactive, KCNQ1 act inactive and Kir21 block inactive.
For N#Cc1c(SCc2ccc(Cl)cc2)sc(C(=O)c2ccccc2)c1N the results were KCNK3 block inactive, KCNQ1 inh inactive, KCNK9 inh -11.2, hERG protect inactive, KCNQ1 act inactive, Kir21 block inactive, KCNK9 inh conf 25.5%, Kir21 sel inactive and HEK293 Tl ctr 33.5%.
Screening CCCNC(=O)C12CCC(C)(c3nc4cc(C)c(C)cc4nc31)C2(C)C (stereo not given) returned KCNK3 block inactive, KCNQ1 inh inactive, KCNK9 inh inactive, hERG protect inactive, KCNQ1 act inactive, Kir21 block inactive, KCNK9 inh conf inactive, Kir21 sel inactive and HEK293 Tl ctr inactive.
`CCOC(=O)N1CCN(S(=O)(=O)c2ccc3c(c2)NC(=O)CO3)CC1` gave KCNK3 block inactive.
For Cc1ccc(C)c(N2CCN(C(=O)C3CCCCN3S(=O)(=O)c3ccc(F)cc3)CC2)c1 (stereo not given) the results were KCNK3 block inactive, KCNQ1 inh inactive, KCNK9 inh -19, hERG protect inactive, KCNQ1 act inactive, Kir21 block inactive, KCNK9 inh conf 30%, Kir21 sel inactive and HEK293 Tl ctr 30%.
For CCNc1c2c3c(cccc3n(C)c1=O)C(=O)c1ccccc1-2 the results were KCNQ1 inh inactive, KCNK9 inh inactive, hERG protect inactive, KCNQ1 act inactive and Kir21 block inactive.
Screening O=C1CC(c2cccs2)Sc2nc3ccccc3n21 (stereo not given) returned KCNK3 block inactive, KCNQ1 inh inactive, KCNK9 inh inactive, hERG protect inactive, KCNQ1 act inactive and Kir21 block inactive.
O=C(Nc1ccc(Nc2ccccc2)cc1)c1ccc(Cl)cc1 was read as KCNK3 block inactive, KCNQ1 inh inactive, KCNK9 inh inactive, hERG protect inactive, KCNQ1 act inactive and Kir21 block inactive.
Screening CCOC(=O)[C@@H]1[C@H]2COc3ccc(Br)cc3[C@H]2N2C(=O)N(c3cccc(Cl)c3)C(=O)[C@]12C returned KCNK3 block inactive, KCNQ1 inh inactive, KCNK9 inh -11.4, hERG protect inactive, KCNQ1 act inactive, Kir21 block inactive, KCNK9 inh conf 73.0%, Kir21 sel inactive and HEK293 Tl ctr 28.0%.
`COc1cc(C)ccc1Oc1ccc([N+](=O)[O-])cc1` gave KCNK3 block inactive.
Screening Cc1ccc(-c2csc3ncnc(N4CCN(c5ccccc5O)CC4)c23)cc1 returned KCNK3 block inactive, KCNQ1 inh inactive, KCNK9 inh inactive, hERG protect inactive, KCNQ1 act inactive and Kir21 block inactive.
Screening O=C(c1ccc(Cl)c(S(=O)(=O)N2CCCCC2)c1)N1CCN(Cc2ccccc2)CC1 returned KCNK3 block inactive, KCNQ1 inh inactive, KCNK9 inh inactive, hERG protect inactive, KCNQ1 act inactive, Kir21 block inactive, KCNK9 inh conf inactive, Kir21 sel inactive and HEK293 Tl ctr inactive.
c1ccc(CSc2nnc(-c3sccc3-n3cccc3)o2)cc1 was read as KCNK3 block inactive, KCNQ1 inh inactive, KCNK9 inh -8.3, hERG protect inactive, KCNQ1 act inactive, Kir21 block inactive, KCNK9 inh conf inactive, Kir21 sel inactive and HEK293 Tl ctr 35%.
